The results in this text go back to PubChem BioAssay AID489030 (Sanford-Burnham Center for Chemical Genomics, 2010).

As usually defined, the inhibition is the relative decrease from the control value, in per cent.

Out of some 330,000 compounds screened, about 2,400 (0.73%) were called active. The calls were made as follows: active = inhibition of at least 40% at 20 µM; inactive = the rest. Only a selection was taken, and actives are over-represented in it overall.

Chain of Apoptotic protease-activating factor 1 (Homo sapiens) (O14727 whole entry, looked up): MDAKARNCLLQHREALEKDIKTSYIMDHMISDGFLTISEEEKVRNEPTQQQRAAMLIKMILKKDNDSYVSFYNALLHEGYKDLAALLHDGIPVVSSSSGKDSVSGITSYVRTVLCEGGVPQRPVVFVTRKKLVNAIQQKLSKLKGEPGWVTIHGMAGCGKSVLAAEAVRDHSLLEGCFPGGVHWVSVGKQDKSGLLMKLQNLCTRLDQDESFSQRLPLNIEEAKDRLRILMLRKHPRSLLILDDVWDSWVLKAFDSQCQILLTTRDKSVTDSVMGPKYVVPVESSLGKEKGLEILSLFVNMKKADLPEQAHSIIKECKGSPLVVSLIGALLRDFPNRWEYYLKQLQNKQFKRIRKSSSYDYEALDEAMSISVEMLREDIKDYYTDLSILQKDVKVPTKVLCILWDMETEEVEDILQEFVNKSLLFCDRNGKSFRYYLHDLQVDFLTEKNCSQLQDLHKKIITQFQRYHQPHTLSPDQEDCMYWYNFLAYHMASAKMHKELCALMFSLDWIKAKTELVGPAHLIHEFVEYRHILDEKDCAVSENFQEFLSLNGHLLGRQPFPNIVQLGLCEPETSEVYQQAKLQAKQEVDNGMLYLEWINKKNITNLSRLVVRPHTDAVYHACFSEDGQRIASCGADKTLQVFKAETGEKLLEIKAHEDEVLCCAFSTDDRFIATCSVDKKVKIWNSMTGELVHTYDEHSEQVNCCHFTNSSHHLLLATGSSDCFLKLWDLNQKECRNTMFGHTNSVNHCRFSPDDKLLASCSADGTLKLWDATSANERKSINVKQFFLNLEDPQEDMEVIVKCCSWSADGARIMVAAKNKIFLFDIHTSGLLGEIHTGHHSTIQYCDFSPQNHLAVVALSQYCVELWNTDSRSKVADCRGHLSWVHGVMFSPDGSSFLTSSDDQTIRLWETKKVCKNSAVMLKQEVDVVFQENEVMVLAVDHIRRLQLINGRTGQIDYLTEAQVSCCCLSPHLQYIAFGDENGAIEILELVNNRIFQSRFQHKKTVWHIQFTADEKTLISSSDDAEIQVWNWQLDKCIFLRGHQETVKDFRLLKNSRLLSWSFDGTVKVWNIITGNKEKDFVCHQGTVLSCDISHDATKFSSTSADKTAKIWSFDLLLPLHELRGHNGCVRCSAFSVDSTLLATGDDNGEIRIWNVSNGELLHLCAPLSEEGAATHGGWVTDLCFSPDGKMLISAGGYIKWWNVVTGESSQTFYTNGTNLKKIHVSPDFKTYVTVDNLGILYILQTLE

This assay has as its target Apoptotic protease-activating factor 1 (Homo sapiens) (UniProt O14727). Nature of the assay: inhibitors of human Apaf-1 apoptosome, primary screen, biochemical, DEVD-Rh110 fluorescence, uHTS (AID 489030).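 Also: plate controls were DMSO wells for no effect and DEVD-CHO caspase inhibitor wells for full effect.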 To be noted: reconstituted apoptosome caspase-3 activity, at 20 µM, stronger effect = higher value. An outline of the steps: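 Material: cell-free apoptosome with Apaf-1, procaspase-3 and caspase-9; Buffer or medium: Hepes pH 7.5 with detergent and BSA; Reagent: cytochrome c trigger plus (Z-DEVD)2-Rh110 caspase-3 substrate; Times: compound with Apaf-1, dATP, procaspase-3 30 min, then 50 min reaction, room temperature; Technique: Rh110 fluorescence intensity.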
Turning to `c1ccc(-c2cc(N3CCCCC3)c3ccccc3n2)cc1`, the inhibition was -0.639% (inactive). Consider `O=C(O/N=C(/c1ccccc1)c1ccncc1)c1ccccc1[N+](=O)[O-]`, for which the inhibition is -9.34% (inactive).

Take `CCN(CC(=O)NCc1cccs1)C(=O)c1cccc(S(=O)(=O)Nc2ccccc2OC)c1`: the inhibition was 60.2% (active). `CC(C)CC[n+]1ccn(C2=C([O-])c3ccccc3C(=O)/C2=N\S(=O)(=O)c2ccccc2)c1`: the inhibition is 55.3% (active). In the case of `COc1ccc(S(=O)(=O)N2CCCCC2)cc1NC(=O)C1CC(=O)N(c2ccc3c(c2)OCCO3)C1` (configuration not stated), the inhibition was 18.5% (inactive). On to `O=C(NCCCn1ccnc1)c1cc2c(s1)CCCC2`, for which the inhibition is 11.9% (inactive). On to `CC1CC(C)(C)NC(=S)N1CCC(=O)N1CCN(Cc2ccccc2)CC1` (configuration not stated), for which the inhibition is -1.32% (inactive).

Consider `O=C(NCC1CC1)c1onc(CSc2ccccc2)c1C(=O)NCC1CC1`, for which the inhibition is 14.7% (inactive). Next, `C#CCOCCOCCOCCNc1nc(N2CCN(C(=O)[C@H](CCC(=O)O)n3cc(C(N)CO)nn3)CC2)nc(N2CCN(C(=O)[C@H](CCCCN)n3cc(C(N)CC(C)C)nn3)CC2)n1` (some centres not stated): 2.63% (inactive); `C=CCC[C@H](Cc1ccc(F)cc1)C(=O)OC[C@@H](NC(=O)[C@@H](CC=C)CC(=O)N[C@H](CO)Cc1ccccc1)C(C)(C)C`: 40.6% (active).

Turning to `CC(C)Oc1ccc(Cc2n[nH]c(=S)n2Cc2ccccc2)cc1Cl`, the inhibition was -15.3% (inactive). With `COC(=O)[C@@H]1C[C@@]2(O)[C@H](O)[C@H](O)[C@H](O)C[C@H]2N1Cc1ccc(C(C)(C)C)cc1`, the inhibition was 10.6% (inactive). Consider `CCOC(=O)N1CCC(=NNC(N)=O)CC1`, for which the inhibition is 1.89% (inactive).

With `Cc1ccc(S(=O)(=O)N2CCN(C(=O)Cn3c(=O)cnc4ccccc43)CC2)c(C)c1`, the inhibition is -0.646% (inactive).

As to `CCCNC(=O)OC[C@H]1O[C@H](CCO/N=C/[C@@H](NS(=O)(=O)c2ccc(C)cc2)[C@H](C)/C=C/CC(=O)OC)C=C[C@@H]1Oc1ccc(OC)cc1`, the inhibition was 9.15% (inactive). With `CC(NCc1ccccc1OC1CCCC1)c1ccccc1` (configuration not stated), the inhibition is -12% (inactive). As for `CC(=O)Nc1ccc(Nc2cc(C)nc(Nc3ccc(NC(C)=O)cc3)n2)cc1`, the figure is 46.2% (active); as for `CCC(C)[C@@H](C(=O)N1CCNCC1)n1cc(CCCCN)nn1` (some centres not stated), -4.43% (inactive); as for `O=c1cc(N2CCCCC2)c(-c2ccccc2)nn1Cc1cccc(F)c1`, 44% (active). On to `O=C(NC1CCCCC1)c1ccc(-c2ccc(Cl)cc2)o1`, for which the inhibition is 15% (inactive). As for `Cc1nc(N)[nH]c(=O)c1Oc1cccc(C(F)(F)F)c1`, the figure is -9.16% (inactive). As for `Cc1cccc(OCCNC(=O)CSc2ccc(C(F)(F)F)cc2[N+](=O)[O-])c1`, the figure is 15.2% (inactive); as for `CCOC(=O)c1ccc(Nc2cc3ccccc3c(=O)[nH]2)cc1`, 92.5% (active); as for `CCOC(=O)N1CCN(C(=O)COCc2cc(-c3ccc4c(c3)OCO4)on2)CC1`, 15.6% (inactive). With `Cc1noc(C)c1S(=O)(=O)N(C)C[C@H]1Oc2ccc(NC(=O)C3CCCCC3)cc2C(=O)N([C@H](C)CO)C[C@@H]1C`, the inhibition is 1.34% (inactive). `Cc1ccc(C)c2c1cc(C)c1nnc(SCC(=O)Nc3cccc(C(=O)O)c3)n12`: the inhibition is -9.82% (inactive). For `O=C1c2ccccc2-c2ncnc3c(N4CCOCC4)cc(N4CCOCC4)c1c23`, the inhibition is 11.8% (inactive). As for `Clc1ccccc1CSc1nnc(-c2ccco2)c(-c2ccco2)n1`, the figure is 49.9% (active); as for `O=C(NCCCN1CCOCC1)c1ccccc1NS(=O)(=O)c1ccc(F)cc1`, -4.73% (inactive); as for `COc1ccc(-c2nc3cnccn3c2NC2CCCCC2)cc1-c1cccc(Cl)c1`, 36.9% (inactive). As to `Cc1ccc(-c2cccc([C@H]3[C@@H]4C=CC[C@@H](C)[C@@H]4C(=O)N3Cc3ccccc3)c2)cc1`, the inhibition is 19.9% (inactive). `COc1ccc(N(CCC(=O)NCCc2ccccc2)S(=O)(=O)c2ccc(C)cc2C)cc1`: the inhibition was 54.9% (active). As for `COc1ccc(/C=C/c2c(-c3cccc(C)c3)oc3ccc(-c4ccc5c(c4)OCO5)cc23)cc1`, the inhibition is -2.24% (inactive). Consider `COc1ccc(S(=O)(=O)N(C)C)cc1NC(=O)CSc1ncccn1`, for which the inhibition was -1.98% (inactive). Take `Nc1nnnn1/N=C/c1cccc(Br)c1`: the inhibition is 8.14% (inactive). Regarding `COc1ccccc1-c1sc2ccccc2c1-c1ccc(C(C)=O)cc1`, the inhibition was 21.9% (inactive).

With `CCN(CC)S(=O)(=O)c1cc([N+](=O)[O-])ccc1NNC(=O)Nc1ccccc1`, the inhibition is 7.25% (inactive). Regarding `Cc1ccc(NC2=NC(c3ccccc3)n3c(nc(C)cc3=O)N2)cc1` (configuration not stated), the inhibition is 5.19% (inactive).

`CC(C)=CC(=O)Nc1nnc(-c2ccc(F)cc2)s1`: the inhibition was 0.969% (inactive). As to `Cc1nn2c(NCCN(C)C)c3c(nc2c1-c1ccccc1)CCC3`, the inhibition is 1.66% (inactive). For the compound `C/C(=N\NC(=O)CNc1cccc2ccccc12)c1ccc(Br)s1`, the inhibition was 90.2% (active). In the case of `CC(C)(C)C(=O)N1CCC[C@@]1(CO)C(=O)O`, the inhibition was 6.37% (inactive). Consider `O=C(C1CCN(c2nnc(-n3cccc3)s2)CC1)N1CCc2ccccc2C1`, for which the inhibition was 6.9% (inactive). For the compound `Oc1ccc(/C=N/N(Cc2ccccc2)c2ccccc2)cc1`, the inhibition was 8.85% (inactive).

Turning to `Cc1cc(C)n(-c2nc(SCC(=O)N3CCCC3)c3c4c(sc3n2)CCCC4)n1`, the inhibition is 43.6% (active). As to `COc1ccc(OC)c(NC(=S)N2CCc3ccccc3C2)c1`, the inhibition is -1.06% (inactive).

Turning to `CCC(=O)c1ccc(OCC(=O)Nc2ccc(N3CCCCC3)cc2)cc1`, the inhibition is -8.58% (inactive). Take `C[C@@H](C(=O)N1CCNCC1)n1cc(CCC(=O)O)nn1`: the inhibition was 5.94% (inactive). `Cc1nn(C)c(C)c1NS(=O)(=O)c1ccc(OC(F)(F)F)cc1`: the inhibition is -0.237% (inactive). Regarding `O=c1nc(N/N=C/c2ccco2)cn[nH]1`, the inhibition is 2.62% (inactive). Next, `NC(N)=NCCCc1cn(CC(=O)N2CCNCC2)nn1`: 40.2% (active); `COc1ccc2sc(N(CCCN(C)C)C(=O)c3ccc(S(=O)(=O)N(C)C4CCCCC4)cc3)nc2c1`: 24% (inactive).
